Experimental data reported in ChEMBL document CHEMBL2086242, “Synthesis and SAR studies of mono O-prenylated coumarins as potent 15-lipoxygenase inhibitors” (Eur J Med Chem, 2012).
Activity calls are given as the source filed them. The rule behind the calls is not given here.

Legend:
[1] = Inhibition of soybean 15-lipoxygenase by MBTH-DMAB method; design: species or system Glycine max
How it was run: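 Test sample in ethanol was preincubated 5 min at room temperature with SLO (stock 4000 units/mL) in 50 mM phosphate, pH 7.0, with an ethanol control. Linoleic acid (Tween 20/KOH) started peroxidation. After 7 min, DMAB (solution A) and then MBTH with hemoglobin at pH 5.0 (solution B) developed colour. After 5 min more, 2% SDS stopped the reaction.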

[2] = target: T1, Polyunsaturated fatty acid lipoxygenase ALOX15 (Homo sapiens, UniProt P16050); experiment: Inhibition of recombinant human 15-lipoxygenase by MBTH-DMAB method
T1 sequence (P16050 whole entry): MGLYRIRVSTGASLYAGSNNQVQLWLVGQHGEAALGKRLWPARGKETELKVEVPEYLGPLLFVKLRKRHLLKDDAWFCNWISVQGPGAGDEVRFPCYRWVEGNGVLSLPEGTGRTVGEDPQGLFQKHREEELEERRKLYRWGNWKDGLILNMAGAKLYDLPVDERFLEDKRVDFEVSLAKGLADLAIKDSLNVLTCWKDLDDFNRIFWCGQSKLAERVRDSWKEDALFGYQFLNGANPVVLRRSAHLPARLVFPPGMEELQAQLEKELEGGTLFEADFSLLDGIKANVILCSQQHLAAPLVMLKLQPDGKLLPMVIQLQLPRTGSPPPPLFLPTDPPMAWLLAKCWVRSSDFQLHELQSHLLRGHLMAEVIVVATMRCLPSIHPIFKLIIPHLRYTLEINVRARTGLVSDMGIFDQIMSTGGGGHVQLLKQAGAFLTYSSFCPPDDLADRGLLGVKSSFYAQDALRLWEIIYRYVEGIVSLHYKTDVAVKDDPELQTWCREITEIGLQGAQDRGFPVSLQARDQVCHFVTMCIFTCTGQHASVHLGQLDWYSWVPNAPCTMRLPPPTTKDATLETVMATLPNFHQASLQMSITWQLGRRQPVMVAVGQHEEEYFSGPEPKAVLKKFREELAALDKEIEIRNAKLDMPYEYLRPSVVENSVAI

Glycine max = experiment: Competitive inhibition of soybean 15-lipoxygenase at 1.25 to 5 uM by Lineweaver-Burk plot
How it was run: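 Soybean 15-lipoxygenase activity was read by the MBTH–DMAB end-point method at linoleic acid levels of 25, 50, 100 and 200, plotted as double-reciprocal (Lineweaver–Burk) curves with and without inhibitor.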

Row | IC50 [1] [µM] | IC50 [2] [µM] | inhibition (Glycine max) | Structure (SMILES)
1 | 39.4 |  |  | O=C(O)/C=C/c1ccc(O)c(O)c1 [CAFFEIC ACID]
2 | 46.5 |  |  | CC(C)=CCOc1cccc2ccc(=O)oc12
3 | 39.8 |  |  | CC(C)=CCOc1cccc2oc(=O)ccc12
4 | 60.4 |  |  | CC(C)=CCOc1ccc2ccc(=O)oc2c1 [7-PRENYLOXYCOUMARIN]
5 | 69.4 |  |  | CC(C)=CCOc1ccc2oc(=O)ccc2c1
6 | 5.8 |  |  | CC(C)=CCC/C(C)=C/CC/C(C)=C/COc1cccc2ccc(=O)oc12
7 | 43.9 |  |  | CC(C)=CCOc1cc(=O)oc2ccccc12
8 | 21.2 |  |  | Cc1nc(N2CCN(C)CC2)nc2c1Nc1ccccc1S2
9 | 2.1 | 1.3 |  | CC(C)=CCC/C(C)=C/CC/C(C)=C/COc1ccc2oc(=O)ccc2c1
10 | 9.6 | 6.8 |  | CC(C)=CCC/C(C)=C/COc1ccc2oc(=O)ccc2c1
11 | 2.8 |  |  | CC(C)=CCC/C(C)=C/COc1cccc2oc(=O)ccc12
12 | 5.6 | 42.6 |  | CC(C)=CCC/C(C)=C/COc1cc(=O)oc2ccccc12
13 | 8.1 |  |  | CC(C)=CCC/C(C)=C/COc1cccc2ccc(=O)oc12
14 | 1.7 | > 50 | Active | CC(C)=CCC/C(C)=C/CC/C(C)=C/COc1cc2ccccc2oc1=O
15 | 3.5 |  |  | CC(C)=CCC/C(C)=C/CC/C(C)=C/COc1cc(=O)oc2ccccc12
16 | 0.8 | 3.6 |  | CC(C)=CCC/C(C)=C/CC/C(C)=C/COc1cccc2oc(=O)ccc12
17 | 3.1 |  |  | CC(C)=CCC/C(C)=C/CC/C(C)=C/COc1ccc2ccc(=O)oc2c1 [UMBELLIPRENIN]
18 | 4.7 | > 100 |  | CC(C)=CCC/C(C)=C/COc1cc2ccccc2oc1=O
19 | 6.3 |  |  | CC(C)=CCC/C(C)=C/COc1ccc2ccc(=O)oc2c1 [AURAPTENE]
20 | 54.4 |  |  | CC(C)=CCOc1cc2ccccc2oc1=O

Row | Structure (SMILES) | IC50 [1] [µM] | IC50 [2] [µM] | inhibition (Glycine max)
21 | CC(C)=CCC/C(C)=C/CC/C(C)=C/COc1ccccc1 [FARNESYL PHENYL ETHER] | 2.7 | > 50 | 
